Results on three molecules are retold here after ChEMBL document CHEMBL1126828, “Structure-activity relationships of trans-3,4-dimethyl-4-(3-hydroxyphenyl)piperidine antagonists for mu- and kappa-opioid receptors” (J Med Chem, 1993).

Calls of active or inactive are those of the source. The rule behind the calls is not given here.

Assay [1] deals with T1, Mu-type opioid receptor (Rattus norvegicus, UniProt P33535). Kind of assay: Binding affinity towards mu-opioid receptor by displacement of [3H]NAL at 10 nM from rat brain homogenates. Format: tissue-based. On the technique in general: In a radioligand displacement assay an active substance lowers the binding of a labelled ligand.
The target of assay [2] is T1, Mu-type opioid receptor. The experiment in a line: Binding affinity towards mu-opioid receptor by displacement of [3H]NAL at 100 nM from rat brain homogenates. Format: tissue-based.
Assay [3] deals with Mu-type opioid receptor (Mus musculus) (UniProt P42866). To be noted: 0.08 mg/kg.
The target is the same in assay [4]. Kind of assay: Antagonism of opioid analgesia using a mouse writhing model to block morphine ([…]) induced mu-opioid receptor (subcutaneously dosed). Format: functional, organism-based. On the technique in general: In writhing tests, fewer writhes than in controls are read as antinociception.
Assay [5] deals with Kappa-type opioid receptor (Rattus norvegicus) (UniProt P34975). The experiment in a line: Tested for the antagonism of kappa opioid receptor diuresis at a dose of 0.08 mg/kg subcutaneously. Also noted: dose 0.08 mg/kg. Format: functional, organism-based. The essentials:
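Male Long-Evans hooded rats (350-500 g), bremazocine HCl 0.08 mg/kg sc to induce diuresis, test antagonist sc at once on opposite side; metabolism cages, urine volume at 2 and 5 h. Three rats per dose, doses varied 2-fold; AD50 = dose halving 5-h urination.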

Assay [6] has as its target Kappa-type opioid receptor (Cavia porcellus, UniProt P41144). Kind of assay: Binding affinity towards kappa-opioid receptor by displacement of [3H]EKC from guinea pig cortical tissue. The essentials:
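Guinea pig cortical washed crude synaptosomal membranes (stored -125 °C) in modified Krebs-HEPES pH 7.4; 1.0 nM [3H]ethylketocyclazocine, 100 nM fentanyl and 100 nM D-Ala2-D-Leu5-enkephalin to block mu/delta sites; 37 °C, 45 min. Nonspecific: 1000 nM unlabeled EKC. GF-C filtration, ice-cold washes, scintillation counting. Ki from at least six concentrations in triplicate, by regression.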

The target in assay [7] is Kappa-type opioid receptor (Mus musculus) (UniProt P33534). The experiment in a line: Antagonism of opioid analgesia using a mouse writhing model to block U-50,488 ([…]) induced kappa-opioid receptor subcutaneously. In kind it is functional, organism-based.
Kappa-type opioid receptor (Mus musculus), sequence (P33534 whole entry): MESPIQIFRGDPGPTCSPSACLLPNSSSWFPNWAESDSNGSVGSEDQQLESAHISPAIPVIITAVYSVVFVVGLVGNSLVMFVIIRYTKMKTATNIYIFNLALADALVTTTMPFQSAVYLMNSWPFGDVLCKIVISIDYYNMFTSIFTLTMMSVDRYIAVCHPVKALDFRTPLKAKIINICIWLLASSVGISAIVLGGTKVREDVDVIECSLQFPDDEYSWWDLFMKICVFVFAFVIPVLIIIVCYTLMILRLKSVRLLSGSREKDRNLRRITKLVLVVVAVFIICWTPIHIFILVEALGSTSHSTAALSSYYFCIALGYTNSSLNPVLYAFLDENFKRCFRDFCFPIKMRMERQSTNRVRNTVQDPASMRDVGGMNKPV

Mu-type opioid receptor (Mus musculus), sequence (P42866 whole entry): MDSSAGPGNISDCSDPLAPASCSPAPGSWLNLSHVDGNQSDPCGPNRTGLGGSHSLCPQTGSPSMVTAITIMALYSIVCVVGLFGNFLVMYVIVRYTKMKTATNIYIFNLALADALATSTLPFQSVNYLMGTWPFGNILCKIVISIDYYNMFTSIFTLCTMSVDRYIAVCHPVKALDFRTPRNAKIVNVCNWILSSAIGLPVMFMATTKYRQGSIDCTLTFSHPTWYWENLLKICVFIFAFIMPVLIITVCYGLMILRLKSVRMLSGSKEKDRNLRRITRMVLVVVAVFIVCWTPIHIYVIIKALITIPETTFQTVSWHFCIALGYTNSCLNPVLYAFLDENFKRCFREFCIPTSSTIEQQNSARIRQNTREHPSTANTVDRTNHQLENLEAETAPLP
T1 sequence (P33535 whole entry): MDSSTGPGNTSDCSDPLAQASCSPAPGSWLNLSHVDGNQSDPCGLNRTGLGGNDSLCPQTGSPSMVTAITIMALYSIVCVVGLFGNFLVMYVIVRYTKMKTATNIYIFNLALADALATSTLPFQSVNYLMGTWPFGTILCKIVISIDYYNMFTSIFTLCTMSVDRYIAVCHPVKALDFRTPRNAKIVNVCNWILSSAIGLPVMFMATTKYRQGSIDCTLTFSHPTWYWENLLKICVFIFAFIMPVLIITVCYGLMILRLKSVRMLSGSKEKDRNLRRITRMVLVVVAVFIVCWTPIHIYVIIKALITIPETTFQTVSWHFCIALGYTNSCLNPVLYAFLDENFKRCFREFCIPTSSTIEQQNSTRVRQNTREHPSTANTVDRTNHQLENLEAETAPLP
Kappa-type opioid receptor (Rattus norvegicus), sequence (P34975 whole entry): as the sequence (P33534 whole entry) above, with D11E, S17A, S51P, A308V counted along it
Kappa-type opioid receptor, sequence (P41144 whole entry): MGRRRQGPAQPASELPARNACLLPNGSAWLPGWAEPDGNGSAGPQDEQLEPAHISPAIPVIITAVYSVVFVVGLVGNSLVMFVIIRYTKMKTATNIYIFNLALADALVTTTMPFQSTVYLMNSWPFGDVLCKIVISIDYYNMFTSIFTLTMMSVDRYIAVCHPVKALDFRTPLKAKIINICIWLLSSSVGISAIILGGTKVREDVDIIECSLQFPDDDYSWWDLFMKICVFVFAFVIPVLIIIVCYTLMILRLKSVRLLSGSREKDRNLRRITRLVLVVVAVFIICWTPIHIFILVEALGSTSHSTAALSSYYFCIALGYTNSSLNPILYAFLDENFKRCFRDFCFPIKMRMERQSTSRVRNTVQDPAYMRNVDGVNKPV

As to `C[C@H]1CN(CCc2ccc(Cl)c(Cl)c2)CC[C@@]1(C)c1cccc(O)c1`, the Ki in assay [1] is 50 nM; in assay [2], 90 nM. For the same molecule, the AD50 entry in assay [3] is “inactive”.
`Cc1ccccc1CCN1CC[C@@](C)(c2cccc(O)c2)[C@@H](C)C1`: the Ki in assay [1] is 90 nM; in assay [2], 100 nM; in assay [6], 7.5 nM. Besides, the AD50 in assay [4] turned out to be 0.19 mg/kg; in assay [5] it was 0.5 mg/kg; in assay [7] it was 0.33 mg/kg.
For `C[C@H]1CN(CC(O)c2ccccc2)CC[C@@]1(C)c1cccc(O)c1` (some centres undefined), the values for the Ki in assay [1] and in assay [2] were 48 nM and 97 nM, respectively. The AD50 was 2.4 mg/kg in assay [4], 6.9 mg/kg in assay [5] and 11.8 mg/kg in assay [7].

The term Ki denotes a measure of affinity in units of concentration, obtained from inhibition or displacement. Low values mean higher affinity, high ones lower affinity.
